Published values collected from several papers.
Target: Protein kinase C epsilon type (PRKCE, Homo sapiens, UniProt Q02156)
Residues used in one study (Q02156 1-737): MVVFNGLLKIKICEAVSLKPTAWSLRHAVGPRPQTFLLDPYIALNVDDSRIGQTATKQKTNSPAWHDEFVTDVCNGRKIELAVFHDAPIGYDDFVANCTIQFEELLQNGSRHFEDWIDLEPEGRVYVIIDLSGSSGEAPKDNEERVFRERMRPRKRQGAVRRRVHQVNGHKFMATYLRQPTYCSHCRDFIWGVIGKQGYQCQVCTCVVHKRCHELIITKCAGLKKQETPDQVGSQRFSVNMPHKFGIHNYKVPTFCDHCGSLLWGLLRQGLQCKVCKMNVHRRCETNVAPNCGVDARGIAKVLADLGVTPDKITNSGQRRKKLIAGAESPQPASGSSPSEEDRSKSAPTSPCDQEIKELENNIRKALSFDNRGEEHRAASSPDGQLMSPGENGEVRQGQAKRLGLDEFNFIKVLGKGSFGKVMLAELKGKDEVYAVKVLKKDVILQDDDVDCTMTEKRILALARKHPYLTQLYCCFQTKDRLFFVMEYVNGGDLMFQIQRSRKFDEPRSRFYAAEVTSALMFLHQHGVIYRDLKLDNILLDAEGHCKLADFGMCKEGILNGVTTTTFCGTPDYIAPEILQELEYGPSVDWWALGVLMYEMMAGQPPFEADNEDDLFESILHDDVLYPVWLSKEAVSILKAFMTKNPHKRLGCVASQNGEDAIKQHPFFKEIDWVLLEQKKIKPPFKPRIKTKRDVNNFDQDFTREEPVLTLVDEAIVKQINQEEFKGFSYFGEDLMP

N#Cc1ccc(NC(=O)Nc2ccccc2)cc1
remaining binding (cell-free assay; competition with immobilised ligand; 25 µM): 100%

C[C@H]1CC[C@H](n2c3cnccc3c3cnc(Nc4ccc5c(n4)CCN(C(=O)CO)C5)nc32)CC1
remaining signal (cell-free assay; 1 µM): 100%

C#Cc1cnc(Nc2ccnc(CO)c2)nc1Nc1ccccc1S(C)(=O)=NC#N (stereo not drawn)
remaining signal (cell-free assay; 1 µM): 62%

CC#CC(=O)N1CCC[C@H]1c1nc(-c2ccc(C(=O)Nc3ccccn3)cc2)c2c(N)nccn12
inhibition (enzyme activity; inhibitor; 1 µM): 0%

Cc1ccc(NC(=O)c2ccnc(C(F)(F)F)c2)cc1-c1cc(OCCO)nc(N2CCOCC2)c1
remaining binding (binding; 1 µM): 75%

CO[C@@H]1[C@H](N(C)C(=O)c2ccccc2)C[C@H]2O[C@]1(C)n1c3ccccc3c3c4c(c5c6ccccc6n2c5c31)C(=O)NC4
inhibition (enzyme activity; inhibitor; 1 µM): 92%

C1=C/COCc2cc(ccc2OCCN2CCCC2)Nc2nccc(n2)-c2cccc(c2)COC/1
remaining binding (binding; 0.1 µM): 68%

CCCCC(=O)Nc1ccc(-c2ccc3ncn(CCC)c(=O)c3c2)cn1
remaining binding (binding; competition with immobilised ligand; 0.5 µM): 83%

COc1ccc2oc(-c3ccc4nc(N)oc4c3)c/c(=N\c3ccccc3NC(=O)CCN)c2c1
remaining binding (binding; 1 µM): 106%
